{"source": "paper PMC6689428", "about": "(Biochimica et biophysica acta. Biomembranes, 2019)", "key": {"[1]": {"system": "S. aureus USA300", "experiment": "Membrane depolarization, DiBAC4", "format": "cell-based, Staphylococcus aureus", "conditions": "S. aureus USA300, treated at 12.5 μM, DiBAC4(3) fluorescence; Triton X-100 (0.1%) positive control"}, "[2]": {"system": "S. aureus USA300 biofilms", "experiment": "Disruption of 24 h established biofilms, XTT", "format": "cell-based, Staphylococcus aureus", "conditions": "24 h preformed S. aureus USA300 biofilms, 24 h treatment in TSB", "method_in_brief": "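Exponential-phase TSB culture at 10^5 CFU/mL grew 24 h at 37°C to form biofilms. Plankton was removed with a PBS wash. Biofilms took 10× peptide diluted in fresh TSB for 24 h at 37°C, were washed, then got XTT in TSB for 2 h at 37°C. A450 was blanked on media plus XTT. Growth was expressed as % of untreated biofilm wells.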"}, "[3]": {"system": "E. coli ATCC 25922 biofilms", "experiment": "Disruption of 24 h established biofilms, XTT", "format": "cell-based, Escherichia coli", "conditions": "24 h preformed E. coli ATCC 25922 biofilms"}, "[4]": {"system": "S. aureus USA300", "experiment": "Membrane permeation, propidium iodide", "format": "cell-based, Staphylococcus aureus", "conditions": "S. aureus USA300, peptides at 3.12 μM, 10 mM PBS, 37°C, read for 2 h", "method_in_brief": "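Cells were suspended in 10 mM PBS at final OD600 ~0.1 with propidium iodide and serially diluted 10× peptide. They were held at 37°C shaking at 100 rpm. Fluorescence (ex 584/em 620 nm) was read every 5 min for 2 h. Plots used averages of duplicate experiments.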"}, "[5]": {"system": "E. coli ML-35p", "experiment": "Outer and inner membrane permeabilization", "format": "cell-based, Escherichia coli", "conditions": "peptides at 6.25 μM, absorbance for 40 min", "method_in_brief": "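Cells came from a single colony grown overnight in TSB at 37°C and were washed three times in PBS. They were diluted to ~10^6 CFU/mL in PBS containing 0.3 mg/mL TSB. Peptide was 0 to 12.5 μM, with 30 μM nitrocefin or 2.5 mM ONPG per well. Absorbance at 490 and 420 nm was followed for 40 min at 37°C.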"}, "[6]": {"system": "S. aureus USA300", "conditions": "ref [10]; cited from earlier work"}, "[7]": {"system": "E. coli", "conditions": "ref [50], [10]; cited from earlier work"}}, "data": [{"molecule": "CCCCCCCCCC(=O)N[C@@H](Cc1c[nH]c2ccccc12)C(=O)N[C@H](CC(N)=O)C(=O)N[C@@H](CC(=O)O)C(=O)N[C@@H]1C(=O)NCC(=O)N[C@@H](CCCN)C(=O)N[C@@H](CC(=O)O)C(=O)N[C@H](C)C(=O)N[C@@H](CC(=O)O)C(=O)NCC(=O)N[C@H](CO)C(=O)N[C@@H]([C@H](C)CC(=O)O)C(=O)N[C@@H](CC(=O)c2ccccc2N)C(=O)O[C@@H]1C", "note": "[daptomycin]", "values": [{"measurement": "Membrane depolarization", "setting": "[1]", "value": "very weak"}, {"measurement": "Concentration that essentially eliminated biofilms", "setting": "[2]", "value": 6.25, "unit": "µM"}]}, {"molecule": "CO[C@H]1/C=C/O[C@@]2(C)Oc3c(C)c(O)c4c(O)c(cc(O)c4c3C2=O)NC(=O)/C(C)=C\\C=C\\[C@H](C)[C@H](O)[C@@H](C)[C@@H](O)[C@@H](C)[C@H](OC(C)=O)[C@@H]1C", "note": "[rifamycin]", "values": [{"measurement": "Antibiofilm effect", "setting": "[3]", "value": "ineffective"}]}, {"molecule": "NC[C@H]1O[C@H](O[C@H]2[C@H](O)[C@@H](O[C@H]3O[C@H](CO)[C@@H](O)[C@H](N)[C@H]3O)[C@H](N)C[C@@H]2N)[C@H](N)C[C@@H]1O", "note": "[tobramycin]", "values": [{"measurement": "Membrane permeation (propidium iodide fluorescence)", "setting": "[4]", "value": "unable to damage bacterial membranes"}]}, {"molecule": "CN[C@H](CC(C)C)C(=O)N[C@H]1C(=O)N[C@@H](CC(N)=O)C(=O)N[C@H]2C(=O)N[C@H]3C(=O)N[C@H](C(=O)N[C@H](C(=O)O)c4cc(O)cc(O)c4-c4cc3ccc4O)[C@H](O)c3ccc(c(Cl)c3)Oc3cc2cc(c3O[C@@H]2O[C@H](CO)[C@@H](O)[C@H](O)[C@H]2O[C@H]2C[C@](C)(N)[C@H](O)[C@H](C)O2)Oc2ccc(cc2Cl)[C@H]1O", "note": "[vancomycin]", "values": [{"measurement": "Outer membrane permeation (β-lactamase, nitrocefin)", "setting": "[5]", "value": "unable to"}]}, {"molecule": "GFKRlVQRlKDFlRKLV-amide [GF-17d3]", "values": [{"measurement": "Activity against S. aureus USA300", "setting": "[6]", "value": "not active"}, {"measurement": "Activity against E. coli in the presence of chymotrypsin", "setting": "[7]", "value": "active"}]}]}
